# Rows were chosen to be rich in hits. Some 2.5% of all compounds tested hit in one or more screens of this group.
# ABHD5 PLIN5 PPI – blocks binding of human ABHD5 to perilipin-5; inhibition, % at 4 µM; AID 602281; 360,000 compounds, 0.78% hits; Split G. princeps luciferase complementation, luminescence, 4 h; Q00G26+Q8WTS1;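 active = inhibition above the mean inhibition across every tested compound plus 3 SD, cut at about 22% in these data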;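 note: 0% = DMSO only wells and the 100% control is not disclosed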
# SENP1 inh – blocks the human SENP1 SUMO protease catalytic domain | Q9P0U3 | recombinant SENP1 catalytic domain, CyPet-SUMO1-YPet FRET cleavage | inhibition, % at 10 µM | 360,000 compounds, 0.21% hits | AID 624204;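 active = inhibition at least 30% at 10 µM, raw YFP signal under a set limit, fluorescence ratio 0.5 to 1.5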;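 note: 0% = enzyme with DMSO and 100% = no enzyme wells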
#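 Assay system – human recombinant His6-tagged SENP1 catalytic domain enzyme · Input – SENP1 enzyme, 20 pM final · Buffer or medium – Tris pH 8 buffer plus EDTA, NaCl, BME, BSA, NP40, catalase · Schedule – 50 min reaction at room temperature · Technique – FRET read of cyan and yellow fluorescence · Control set – no-enzyme wells low, DMSO-plus-enzyme wells high control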
# NadD block – inhibitors of Staphylococcus aureus NadD; purified NadD enzyme, colorimetric absorbance read-out; inhibition, % at 20 µM; 360,000 compounds, 0.78% hits; AID 602399; in the data active = inhibition above about 26%
# B2AR ag – human beta-2 adrenergic receptor agonism by FAP. 340,000 compounds, 0.43% hits. AID 504454. response, % (concentration not given with the values). P07550. Am2.2-beta2AR cells, FAP receptor internalization, flow cytometry;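 active = response above a set limit, near 3 SD of response in nonfluorescent compounds, cut at about 42% in these data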
# GRK2 inh – blocks RNA aptamer binding to human GRK2; P25098; bead flow cytometry, FAM-aptamer displacement from GRK2; inhibition of aptamer binding, % at 10 µM; 330,000 compounds, 0.59% hits;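 active = inhibition of aptamer binding above 40%, roughly 3 SD of noise, on plates passing a quality check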;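 note: median bead fluorescence of bound FAM aptamer so fluorescent compounds give negative values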
# Target sequence (P25098 whole entry, looked up): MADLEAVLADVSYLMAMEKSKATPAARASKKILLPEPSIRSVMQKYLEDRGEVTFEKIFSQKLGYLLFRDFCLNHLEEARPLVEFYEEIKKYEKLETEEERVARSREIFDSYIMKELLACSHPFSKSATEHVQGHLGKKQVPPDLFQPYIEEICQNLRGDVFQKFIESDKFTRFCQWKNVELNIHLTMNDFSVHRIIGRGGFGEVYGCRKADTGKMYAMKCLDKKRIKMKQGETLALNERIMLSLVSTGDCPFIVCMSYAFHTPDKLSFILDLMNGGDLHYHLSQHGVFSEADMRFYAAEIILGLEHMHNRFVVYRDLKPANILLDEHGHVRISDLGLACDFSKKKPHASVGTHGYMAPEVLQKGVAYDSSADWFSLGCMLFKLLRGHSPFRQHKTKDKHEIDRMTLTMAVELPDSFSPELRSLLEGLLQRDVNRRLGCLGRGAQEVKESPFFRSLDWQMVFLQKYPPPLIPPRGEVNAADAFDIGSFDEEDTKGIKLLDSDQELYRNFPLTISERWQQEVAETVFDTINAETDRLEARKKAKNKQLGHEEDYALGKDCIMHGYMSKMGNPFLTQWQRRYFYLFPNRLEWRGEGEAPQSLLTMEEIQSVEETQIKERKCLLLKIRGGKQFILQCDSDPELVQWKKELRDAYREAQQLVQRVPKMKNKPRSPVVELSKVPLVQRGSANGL
# SENP1 conf – confirmation of human SENP1 SUMO protease inhibitors; shares compounds with SENP1 inh; recombinant SENP1, CyPet-SUMO1-YPet FRET cleavage; inhibition, % at 10 µM; 520 compounds, 34% hits; in the data active = inhibition mostly above about 35%, no sharp cut-off; inactive = mostly below about 32%;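 note: 0% = enzyme with DMSO and 100% = no enzyme control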
# SENP1 kin conf – SENP1 (human) inhibition, kinetic confirmation; shares compounds with SENP1 inh; recombinant SENP1, CyPet-SUMO1-YPet FRET kinetic cleavage; inhibition, % at 10 µM; 520 compounds, 26% hits; in the data active = inhibition mostly above about 32%, no sharp cut-off; inactive = mostly below about 29%;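 note: 0% = DMSO with enzyme and 100% = no enzyme substrate only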
# Starred values were filed as active, the others as inactive; · = no result given.
SMILES,ABHD5 PLIN5 PPI,SENP1 inh,NadD block,B2AR ag,GRK2 inh,SENP1 conf,SENP1 kin conf
CC(C)c1ccc(C(=O)N(c2ccccn2)C(C)c2ccco2)cc1 (stereo not drawn),0.9,1.8,-3.6,-2.1,4.0,·,·
O=C(NCCCN1CCOCC1)/C(=C/c1ccco1)NC(=O)c1ccccc1,-1.9,1.4,-4.2,-0.4,0.0,·,·
COc1ccc(/C=C2\SC(=N)N(c3nccs3)C2=O)cc1OC,-5.5,-26.8,14.3,19.1,5.0,·,·
O=C(Nc1ccccc1N1CCCCC1)c1ccc(F)c(S(=O)(=O)N2CCOCC2)c1,4.6,1.6,-2.4,27.3,1.0,·,·
COc1ccc(C2(C)NC(=O)N(CC(=O)NCc3ccccc3F)C2=O)cc1 (stereo not drawn),-10.5,2.5,-5.9,6.8,27.0,·,·
N#Cc1ccc(-c2nc3ccc(Br)cn3c2Cc2ccccc2C(F)(F)F)cc1,-4.0,45.4*,19.6,·,·,44.5*,35.7*
CCOC(=O)/C=C/c1cccc(C)c1O,-2.4,32.3*,·,·,·,17.2,36.5*
Cc1cccn2c(=O)c(/C=C(\C#N)C(=O)NC3CCS(=O)(=O)C3)c(N3CCC(C(N)=O)CC3)nc12 (stereo not drawn),1.8,-128.6,-5.2,-6.4,3.0,·,·
O=C1C=C(Nc2ccc(Cl)cc2)C(=O)N1c1ccc(Cl)cc1,1.5,34.4*,21.4,-5.4,0.0,37.9*,37.5*
COc1ccccc1-n1cc(C(=O)c2cc(Cl)ccc2O)cc(C#N)c1=O,8.7,45.5*,3.0,1.1,0.0,39.3*,29.0
COc1ccc(NC(=O)CC#N)cc1OC,-2.0,52.7*,-2.3,-6.4,0.0,-4.2,0.6
Cc1nc(N2CCN(C)CC2)c2cc(-c3ccccc3)sc2n1,5.1,3.2,-2.1,-9.4,0.0,·,·
CC(=O)Oc1ccc(C(=O)Cc2ccc3ccccc3n2)c(O)c1C,-4.6,49.0*,-1.8,5.0,1.0,25.4,19.1
Cc1sc(Nc2ccc([N+](=O)[O-])cc2)nc1-c1c(C)n(C)n(-c2ccccc2)c1=O,-1.1,38.1*,3.7,-12.4,3.0,19.2,14.0
CCC(=O)NC(c1ccc(Cl)cc1Cl)c1ccc2cccnc2c1O (stereo not drawn),8.5,1.0,0.5,7.1,3.0,·,·
O=C(Nc1cc(F)cc(F)c1)c1ccc(NCCc2ccccc2)c([N+](=O)[O-])c1,0.6,38.0*,-2.7,-2.6,0.0,36.1*,36.0*
CC(=O)c1ccc(Sc2ccccc2N)c([N+](=O)[O-])c1,-0.7,37.0*,2.4,6.7,2.0,14.8,6.9
CC(C)C(NC(=O)C12CC3CC(CC(C3)C1)C2)C(=O)N/N=C/C1=C(N2CCOCC2)C(=C\c2ccc([N+](=O)[O-])cc2)/CC1 (stereo not drawn),-7.0,75.2*,31.7*,-3.1,3.0,23.5,7.0
CN(C)NC(=S)Nc1ccc2nc(-c3ccccn3)c(-c3ccccn3)nc2c1,-9.8,59.0*,-0.7,2.2,4.0,37.8*,30.6
NS(=O)(=O)c1ccc(N=C2C(=O)Nc3ccccc32)cc1,-5.0,0.1,-5.8,6.0,1.0,·,·
O=C1c2cc(Cl)ccc2-c2c(O)cc(Cl)cc21,12.1,48.9*,26.0,1.6,·,18.7,15.2
CCOc1ccccc1N=Nc1c(C)[nH]n(C(N)=S)c1=O,4.5,47.5*,-0.1,-0.2,0.0,13.7,3.1
O=C(CN1C(=O)/C(=C\C=C\c2ccccc2)SC1=S)Nc1ccc(F)cc1,-0.5,65.7*,14.1,-9.8,16.0,63.2*,40.7*
CN(C)c1cccc2c(S(=O)(=O)N3CCOCC3)cccc12,-5.1,41.4*,0.4,-1.6,0.0,9.7,11.3
NC(=O)CCC(C(=O)O)N1C(=O)c2ccc(O)cc2C1=O (stereo not drawn),-1.8,44.0*,-8.9,-8.2,5.0,36.8*,24.1
SMILES,ABHD5 PLIN5 PPI,SENP1 inh,NadD block,B2AR ag,GRK2 inh,SENP1 conf,SENP1 kin conf
COC(=O)c1ccc(Nc2nc(C)nc3c2nnn3Cc2ccccc2)cc1,-19.3,-0.2,-0.1,2.4,0.0,·,·
Nc1[nH]c(=O)nc2snnc12,-7.1,0.0,0.1,-1.8,·,·,·
CCOC(=O)c1c(NC(=O)c2cccs2)sc(C)c1CC,1.0,-5.1,3.5,11.3,0.0,·,·
O=C(COc1ccc(Br)cc1)N1CCc2ccccc2C1,-3.2,-0.5,-4.0,-5.0,0.0,·,·
O=C1/C(=C/C=C/c2ccco2)SC(=S)N1c1ccc(O)cc1,11.0,6.3,25.0,22.4,16.0,·,·
COc1ccc2sc(-c3ccccc3OC)c(-c3ccc(SC)cc3)c2c1,-7.4,2.1,-6.2,·,·,·,·
CN(Cc1ccccc1)C(=O)COC(=O)c1cc(=O)[nH]c2ccccc12,-1.6,2.3,2.9,-7.1,2.0,·,·
Cc1cc(=O)oc2cc(OCC(=O)Nc3ccccc3C(=O)O)ccc12,-0.9,-0.6,4.6,5.0,3.0,·,·
COC12CC(=O)C(C(C)=O)=C(O)C1(C)c1c(O)c(C)c(O)c(C(C)=O)c1O2 (stereo not drawn),-3.3,32.5*,-2.3,·,·,32.5,18.4
CCOC(=O)C1CCN(CCCSc2ccc(C)cc2)CC1,-5.0,2.3,2.8,-7.4,0.0,·,·
N#CCSc1ccccc1NC(=O)COC(=O)Cc1c[nH]c2ccccc12,-2.3,42.6*,0.5,-68.2,0.0,3.2,5.8
Nc1ccccc1C#Cc1ccc([N+](=O)[O-])cc1,7.2,33.3*,-3.6,10.0,2.0,17.6,17.1
C=CCOc1c(Br)cc(/C=C2\SC(=Nc3ccccc3)NC2=O)cc1OC,0.7,42.0*,21.4,15.7,1.0,25.1,19.9
Cc1ccccc1C[n+]1cccc2ccccc21,8.3,34.1*,-2.0,2.3,0.0,6.4,2.5
CCNC(=O)c1ccc(=O)n(Cc2ccc(Cl)cc2Cl)c1,2.7,0.4,-8.8,-7.3,1.0,·,·
Cc1nc(C(F)(F)F)ccc1C(=O)N1CCC1(C)C(=O)NS(=O)(=O)c1c(C)noc1C (stereo not drawn),-2.5,-1.2,4.0,·,·,·,·
CC(c1ccco1)N(C(=O)c1cccs1)c1ccccn1 (stereo not drawn),3.2,30.2*,2.0,4.4,5.0,-6.1,6.3
COc1ccc(C(=O)Nc2ccc(S(=O)(=O)Nc3nccc(C)n3)cc2)cc1[N+](=O)[O-],0.1,-1.0,-2.0,-2.3,3.0,·,·

# Screening results deposited in PubChem by several laboratories.
